The values that follow come from ChEMBL document CHEMBL1125920, “Synthesis and biological activity of 5-alkyl-1,7,8-trisubstituted-6-fluoroquinoline-3-carboxylic acids” (1991).

The test system of assay [1] is Klebsiella pneumoniae. Put plainly: Antibacterial activity was determined against gram negative organism, K. pneumoniae (MGH-2). Type of assay: functional. In a few lines:
(§1)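 MIC by standard microtitration against a panel of 10 representative Gram-negative and Gram-positive organisms; values reported in µg/mL.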

In assay [2] the test system is Mus musculus. Put plainly: In vivo subcutaneous protective dose was determined in female charles river CD-1 mice infected with Streptococcus pneumoniae. Type of assay: functional. Conditions: sc, read-out: PD50. In a few lines: (§2)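 Acute lethal systemic infection model in mice; drug given by subcutaneous injection; potency read out as median protective dose (PD50), in mg/kg.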

The test system of assay [3] is Mus musculus. Put plainly: In vivo oral protective dose was determined in female charles river CD-1 mice infected with Escherichia coli (vogel). It is filed as functional. To be noted: for ED50: Mus musculus, po, read-out: PD50. A digest of the protocol: (§3)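 Acute lethal systemic infection model in mice; drug given orally by gavage; potency read out as median protective dose (PD50), in mg/kg.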

Assay [4] concerns Mus musculus. Put plainly: In vivo oral protective dose was determined in female charles river CD-1 mice infected with Streptococcus pneumoniae. Conditions: read-out: PD50. Type of assay: functional. In a few lines: as §3
Assay [5] has as its system Mus musculus. Put plainly: In vivo subcutaneous protective dose was determined in female charles river CD-1 mice infected with Escherichia coli (vogel). It is filed as functional. To be noted: sc, read-out: PD50. A digest of the protocol:
as §2

Assay [6] has as its system Pseudomonas aeruginosa. Put plainly: Antibacterial activity was determined against gram negative organism, Pseudomonas aeruginosa (UI-18). Type of assay: functional. A digest of the protocol:
as §1

The subject of assay [7] is Bacteria. In words: Antibacterial activity was determined against gram negative organism, Providencia rettgeri. (M1771). Type of assay: functional. In a few lines:
as §1

Assay [8] has as its system Streptococcus pyogenes. In words: Antibacterial activity was determined against gram positive organism, Streptococcus pyogenes (C203). It is filed as functional. In a few lines:
as §1

Assay [9] relates to Staphylococcus aureus. In words: Antibacterial activity was determined against gram positive organism, Staphylococcus aureus (UC76). Type of assay: functional. A digest of the protocol: as §1
A short description of assay [10]: MIC ratio measured as the mean MICs of gram-negative bacteria. Type of assay: functional. In a few lines:
(§4)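 Geometric mean of the MICs (µg/mL) over the Gram-negative or the Gram-positive strains of the 10-organism microtitration panel, calculated separately for each class.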

Assay [11] in a line: MIC ratio measured as the mean MICs of gram-positive bacteria. It is filed as functional. A digest of the protocol:
as §4

Assay [12] deals with DNA gyrase (Escherichia coli) (UniProt P0AES6+P0AES4).
Assay [13] concerns Enterobacter cloacae. In words: Antibacterial activity against gram negative organism, […] (MA2646). Type of assay: functional.
In assay [14] the test system is Escherichia coli. Put plainly: Antibacterial activity was determined against gram negative organism, E. coli(vogel). Type of assay: functional. A digest of the protocol: as §1
Assay [15] has as its system Streptococcus pneumoniae. Put plainly: Antibacterial activity was determined against gram positive organism, Streptococcus pneumoniae (SV-1). Type of assay: functional. In a few lines: as §1
The subject of assay [16] is Enterococcus faecalis. In words: Antibacterial activity was determined against gram positive organism, Streptococcus faecalis (MGH-2). It is filed as functional. In a few lines:
as §1

In assay [17] the test system is Staphylococcus aureus. Put plainly: Antibacterial activity was determined against gram positive organism, Staphylococcus aureus (H228). Type of assay: functional. In a few lines:
as §1

In brackets after ≈: the same amount, converted by molar mass.

The MIC is the least concentration at which growth counts as inhibited. Read a low MIC as a more susceptible organism. For `CCNCC1CCN(c2c(F)cc3c(=O)c(C(=O)O)cn(C4CC4)c3c2F)C1` (centres undefined) [PD-117558], the MIC in [1] came to 0.1 µg/mL (≈ 0.255 µM); in assay [6], 0.4 µg/mL (≈ 1.02 µM); in assay [7], 0.2 µg/mL (≈ 0.511 µM); in [8] it was 0.025 µg/mL (≈ 0.0639 µM); in assay [9], 0.013 µg/mL (≈ 0.0332 µM). For the same compound, the ED50 in assay [2] is 2 mg/kg; in assay [3] it was 4.2 mg/kg; in assay [4], 3.3 mg/kg; in assay [5], 1 mg/kg. In addition, the Ratio was determined as 0.13 in [10] and 0.025 in [11]. The DNA cleavage in assay [12] was 0.25 µg/mL.
As for `Cc1c(F)c(N2CCNC(C)C2)c(F)c2c1c(=O)c(C(=O)O)cn2C1CC1` (centres undefined), the MIC is 0.025 µg/mL (≈ 0.0662 µM) in [13]; 0.025 µg/mL (≈ 0.0662 µM) in [14]; 0.05 µg/mL (≈ 0.132 µM) in assay [1]; 0.4 µg/mL (≈ 1.06 µM) in assay [6]; 0.1 µg/mL (≈ 0.265 µM) in assay [7]; 0.025 µg/mL (≈ 0.0662 µM) in assay [15]. Besides, the MIC in [16] was found to be 0.1 µg/mL (≈ 0.265 µM); in assay [8], 0.05 µg/mL (≈ 0.132 µM); in assay [17], 0.025 µg/mL (≈ 0.0662 µM); in assay [9], 0.013 µg/mL (≈ 0.0344 µM). Also, the ED50 came to 11 mg/kg in assay [2], 0.75 mg/kg in [3], 12 mg/kg in assay [4] and 0.4 mg/kg in [5]. The Ratio in assay [10] amounted to 0.066; in assay [11], 0.033. Further, the DNA cleavage in assay [12] stood at 3 µg/mL.
On to `CC1CN(c2cc3c(cc2F)c(=O)c(C(=O)O)cn3C2CC2)CCN1` (centres undefined), for which the MIC in [1] was 0.05 µg/mL (≈ 0.145 µM); in [6], 0.4 µg/mL (≈ 1.16 µM); in assay [7] it was 0.1 µg/mL (≈ 0.29 µM); in assay [15], 0.2 µg/mL (≈ 0.579 µM); in [16], 0.4 µg/mL (≈ 1.16 µM); in assay [8] it was 0.2 µg/mL (≈ 0.579 µM). Moreover, the figures for the MIC in [17] and in assay [9] were 0.4 µg/mL (≈ 1.16 µM) and 0.1 µg/mL (≈ 0.29 µM), respectively. For the same compound, the ED50 came out at 12 mg/kg in assay [2], 1 mg/kg in assay [3], 39 mg/kg in [4] and 0.4 mg/kg in [5]. Besides, the Ratio in assay [10] was determined as 0.066; in assay [11] it was 0.23.
In the case of `NC1CCN(c2c(F)cc3c(=O)c(C(=O)O)cn(C4CC4)c3c2F)C1` (centres undefined), the MIC was 0.013 µg/mL (≈ 0.0372 µM) in assay [14], 0.05 µg/mL (≈ 0.143 µM) in assay [7], 0.05 µg/mL (≈ 0.143 µM) in [15] and 0.013 µg/mL (≈ 0.0372 µM) in [9]. Further, the ED50 in assay [2] was determined as 6 mg/kg; in assay [3], 1 mg/kg; in assay [4], 15 mg/kg; in assay [5], 0.4 mg/kg. Also, the Ratio in assay [10] was found to be 0.029; in assay [11], 0.044. In addition, the DNA cleavage in assay [12] stood at 0.25 µg/mL.
Turning to `Cc1c(F)c(N2CCNCC2)cc2c1c(=O)c(C(=O)O)cn2C1CC1`, the MIC in assay [13] was 0.013 µg/mL (≈ 0.0376 µM); in [14], 0.013 µg/mL (≈ 0.0376 µM); in [1], 0.05 µg/mL (≈ 0.145 µM); in assay [6], 0.2 µg/mL (≈ 0.579 µM); in assay [7], 0.1 µg/mL (≈ 0.29 µM); in assay [15], 0.05 µg/mL (≈ 0.145 µM). In addition, the MIC in assay [16] came out at 0.05 µg/mL (≈ 0.145 µM); in assay [8] it was 0.1 µg/mL (≈ 0.29 µM); in [17] it was 0.1 µg/mL (≈ 0.29 µM); in assay [9], 0.025 µg/mL (≈ 0.0724 µM). For the same compound, the ED50 came out at 21 mg/kg in assay [2], 1.5 mg/kg in assay [3], 100 mg/kg in assay [4] and 0.4 mg/kg in [5]. Moreover, the Ratio in assay [10] was 0.044; in assay [11], 0.057. In assay [12], the DNA cleavage came to 0.3 µg/mL.
As to `Cc1c(F)c(N2CCC(N)C2)cc2c1c(=O)c(C(=O)O)cn2C1CC1` (centres undefined), the MIC was 0.05 µg/mL (≈ 0.145 µM) in [13]; 0.025 µg/mL (≈ 0.0724 µM) in assay [14]; 0.1 µg/mL (≈ 0.29 µM) in assay [1]; 0.4 µg/mL (≈ 1.16 µM) in assay [6]; 0.1 µg/mL (≈ 0.29 µM) in [7]; 0.013 µg/mL (≈ 0.0376 µM) in assay [15]. Also, the MIC in assay [16] turned out to be 0.4 µg/mL (≈ 1.16 µM); in assay [8], 0.025 µg/mL (≈ 0.0724 µM); in [17] it was 0.1 µg/mL (≈ 0.29 µM); in assay [9], 0.025 µg/mL (≈ 0.0724 µM). Also, the ED50 in [3] was 9.5 mg/kg; in assay [5], 0.7 mg/kg. The Ratio in assay [10] worked out at 0.087; in [11], 0.05. Also, in [12], the DNA cleavage was found to be 0.38 µg/mL.
In the case of `NC1CCN(c2cc3c(cc2F)c(=O)c(C(=O)O)cn3C2CC2)C1` (centres undefined), the MIC in assay [14] was found to be 0.025 µg/mL (≈ 0.0754 µM); in assay [6] it was 0.2 µg/mL (≈ 0.604 µM); in assay [7] it was 0.1 µg/mL (≈ 0.302 µM); in [15], 0.1 µg/mL (≈ 0.302 µM). The same compound came in with a PD50 in [3] of 3.4 mg/kg. The figures for the ED50 in assay [3] and in assay [5] were 3.4 mg/kg and 0.5 mg/kg, respectively. Further, the Ratio turned out to be 0.057 in [10] and 0.075 in assay [11]. Besides, the DNA cleavage in assay [12] stood at 0.1 µg/mL.
As to `Cc1c(F)c(N2CCC(C)(CN)C2)c(F)c2c1c(=O)c(C(=O)O)cn2C1CC1` (centres undefined), the MIC worked out at 0.05 µg/mL (≈ 0.128 µM) in assay [13]; 0.05 µg/mL (≈ 0.128 µM) in assay [14]; 0.1 µg/mL (≈ 0.255 µM) in [1]; 0.8 µg/mL (≈ 2.04 µM) in assay [6]; 0.2 µg/mL (≈ 0.511 µM) in [7]; 0.003 µg/mL (≈ 0.00766 µM) in [15]. For the same compound, the minimal inhibitory concentration (MIC) was 0.025 µg/mL (≈ 0.0639 µM) in [16], 0.003 µg/mL (≈ 0.00766 µM) in assay [8], 0.006 µg/mL (≈ 0.0153 µM) in [17] and 0.003 µg/mL (≈ 0.00766 µM) in [9]. In addition, the figures for the Ratio in assay [10] and in assay [11] were 0.13 and 0.0053, respectively. In assay [12], this compound returned a DNA cleavage of 3.75 µg/mL.
